From ChEMBL document CHEMBL3352639, “Synthesis and biological evaluation of thienopyrimidine derivatives as GPR119 agonists” (Bioorg Med Chem Lett, 2014)
One block for each molecule: values may come before it. The source made the active and inactive calls. The rule behind the calls is not given here.

Tests used:
[1] = target: T1, Glucose-dependent insulinotropic receptor (Homo sapiens) (UniProt Q8TDV5); assay: Activation of human GPR119 expressed in CHO-K1 cells at 1 uM after 24 hrs by CRE-luciferase assay relative to GSK1292263; format: functional, cell-based
T1 sequence (whole entry): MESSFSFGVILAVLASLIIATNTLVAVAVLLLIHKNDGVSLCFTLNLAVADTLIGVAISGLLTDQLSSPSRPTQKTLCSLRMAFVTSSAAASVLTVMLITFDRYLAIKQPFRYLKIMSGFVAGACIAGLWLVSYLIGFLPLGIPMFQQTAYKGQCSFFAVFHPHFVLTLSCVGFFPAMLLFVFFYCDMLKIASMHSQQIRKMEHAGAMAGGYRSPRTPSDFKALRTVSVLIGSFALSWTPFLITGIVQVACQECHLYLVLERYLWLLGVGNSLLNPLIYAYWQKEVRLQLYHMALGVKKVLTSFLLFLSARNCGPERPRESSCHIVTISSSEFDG

[2] = target: T2, Glucose-dependent insulinotropic receptor (Homo sapiens, UniProt Q8TDV5); assay: Agonist activity at human GPR119 expressed in CHO-K1 cells after 24 hrs by CRE-luciferase assay; format: functional, cell-based
T2 sequence (Q8TDV5 whole entry): T1 sequence (whole entry)

HFL1 = assay: Cytotoxicity against human HFL1 cells; format: cell-based
[3] = Cytotoxicity against chinese hamster CHOK1 cells; format: cell-based; conditions: Cricetulus griseus, CHO-K1
Beta-TC6 = assay: Increase in glucose-stimulated insulin release in mouse BetaTC6 cells after 1 hr by ELISA; format: functional, cell-based
Procedure, shortened: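 GSIS was measured in the TC-6 pancreatic beta-cell line exposed to compound over 10 nM to 100 nM, with insulin secretion read under glucose stimulation.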

Mus musculus = assay: Antidiabetic activity in C57BL/6 mouse assessed as reduction in plasma glucose AUC at 15 mg/kg by OGTT; format: functional, organism-based; set-up: dose 15 mg/kg
Procedure, shortened: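 OGTT in normal mice, n = 7 per group. Plasma glucose was followed over the test, and efficacy was taken as the AUC of glucose concentration. Data are given as means ± SEM.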

[4] = Metabolic stability in human liver microsomes assessed as compound remaining at 1 uM after 30 mins by LC/MS/MS analysis; format: ADME; conditions: read-out: Stability
[5] = Metabolic stability in rat liver microsomes assessed as compound remaining at 1 uM after 30 mins by LC/MS/MS analysis; format: ADME; conditions: read-out: Stability
Cytochrome P450 1A2 [6] = target: T3, Cytochrome P450 1A2 (Homo sapiens, UniProt P05177); assay: Inhibition of CYP1A2 (unknown origin); format: ADME
T3 sequence (P05177 whole entry): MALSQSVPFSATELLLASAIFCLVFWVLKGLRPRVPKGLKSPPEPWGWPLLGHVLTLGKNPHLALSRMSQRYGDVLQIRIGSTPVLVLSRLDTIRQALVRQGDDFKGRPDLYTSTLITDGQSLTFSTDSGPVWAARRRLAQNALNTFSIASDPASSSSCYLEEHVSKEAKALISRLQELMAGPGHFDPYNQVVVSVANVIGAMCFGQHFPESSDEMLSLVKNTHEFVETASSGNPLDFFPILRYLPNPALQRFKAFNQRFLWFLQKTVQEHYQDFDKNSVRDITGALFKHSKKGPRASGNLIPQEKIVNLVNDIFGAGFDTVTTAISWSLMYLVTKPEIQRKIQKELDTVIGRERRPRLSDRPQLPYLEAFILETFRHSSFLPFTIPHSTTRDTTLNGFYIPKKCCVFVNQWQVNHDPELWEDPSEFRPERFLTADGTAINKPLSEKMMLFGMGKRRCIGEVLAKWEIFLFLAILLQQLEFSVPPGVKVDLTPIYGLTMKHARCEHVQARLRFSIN

Cytochrome P450 2A6 = target: T4, Cytochrome P450 2A6 (Homo sapiens, UniProt P11509); assay: Inhibition of CYP2A6 (unknown origin); format: ADME
T4 sequence (P11509 whole entry): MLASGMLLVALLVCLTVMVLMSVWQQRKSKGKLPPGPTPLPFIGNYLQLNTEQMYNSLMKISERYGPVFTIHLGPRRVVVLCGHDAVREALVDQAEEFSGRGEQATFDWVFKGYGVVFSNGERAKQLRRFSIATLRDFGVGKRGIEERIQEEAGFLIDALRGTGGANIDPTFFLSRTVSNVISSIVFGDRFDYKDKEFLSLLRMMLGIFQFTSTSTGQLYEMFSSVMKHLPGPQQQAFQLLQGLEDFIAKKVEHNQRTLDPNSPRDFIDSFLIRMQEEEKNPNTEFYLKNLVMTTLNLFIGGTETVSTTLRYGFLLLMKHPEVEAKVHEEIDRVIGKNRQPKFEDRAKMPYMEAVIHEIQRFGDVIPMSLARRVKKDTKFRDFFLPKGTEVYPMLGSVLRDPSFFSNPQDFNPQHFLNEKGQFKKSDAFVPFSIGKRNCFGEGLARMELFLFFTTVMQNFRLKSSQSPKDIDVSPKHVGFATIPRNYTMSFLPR

Cytochrome P450 2C19 = Cytochrome P450 2C19 (Homo sapiens, UniProt P33261); assay: Inhibition of CYP2C19 (unknown origin); format: ADME
Cytochrome P450 2C9 [7] = target: T5, Cytochrome P450 2C9 (Homo sapiens, UniProt P11712); assay: Inhibition of CYP2C9 (unknown origin); format: ADME
Cytochrome P450 3A4 [8] = target: T6, Cytochrome P450 3A4 (Homo sapiens, UniProt P08684); assay: Inhibition of CYP3A4 (unknown origin); format: ADME
Cytochrome P450 2D6 = Cytochrome P450 2D6 (Homo sapiens, UniProt P10635); assay: Inhibition of CYP2D6 (unknown origin); format: ADME
Cytochrome P450 2B6 [9] = target: T7, Cytochrome P450 2B6 (Homo sapiens, UniProt P20813); assay: Inhibition of CYP2B6 (unknown origin); format: ADME
T7 sequence (P20813 whole entry): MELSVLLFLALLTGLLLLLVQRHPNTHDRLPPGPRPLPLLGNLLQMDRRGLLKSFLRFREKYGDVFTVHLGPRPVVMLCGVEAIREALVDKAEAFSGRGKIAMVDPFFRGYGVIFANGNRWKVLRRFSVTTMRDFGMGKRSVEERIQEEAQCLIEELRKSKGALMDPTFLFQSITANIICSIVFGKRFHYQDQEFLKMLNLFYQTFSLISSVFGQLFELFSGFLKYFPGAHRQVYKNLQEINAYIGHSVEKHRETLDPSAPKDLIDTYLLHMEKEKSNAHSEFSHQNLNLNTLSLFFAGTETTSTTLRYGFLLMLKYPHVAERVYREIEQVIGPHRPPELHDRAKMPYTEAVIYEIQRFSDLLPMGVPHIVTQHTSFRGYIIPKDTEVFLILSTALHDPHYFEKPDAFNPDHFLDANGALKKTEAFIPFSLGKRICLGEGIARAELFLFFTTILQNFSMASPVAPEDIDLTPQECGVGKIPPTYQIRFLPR

Cytochrome P450 1A2 [10] = target: T3, Cytochrome P450 1A2; assay: Induction of CYP1A2 (unknown origin); format: ADME
Cytochrome P450 2B6 [11] = target: T7, Cytochrome P450 2B6; assay: Induction of CYP2B6 (unknown origin); format: ADME
Cytochrome P450 2C9 [12] = target: T5, Cytochrome P450 2C9; assay: Induction of CYP2C9 (unknown origin); format: ADME
Cytochrome P450 2E1 = Cytochrome P450 2E1 (Homo sapiens, UniProt P05181); assay: Induction of CYP2E1 (unknown origin); format: ADME
Cytochrome P450 3A4 [13] = target: T6, Cytochrome P450 3A4; assay: Induction of CYP3A4 (unknown origin); format: ADME
hERG (KCNH2) = hERG (KCNH2) (Homo sapiens, UniProt Q12809); assay: Inhibition of human ERG at 10 uM
Procedure, shortened: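 hERG liability was assessed in a binding-assay format, reported as percent inhibition with the compound at 10 μM.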

[14] = Cytotoxicity against mouse NIH/3T3 cells; format: cell-based; conditions: NIH3T3
L929 = assay: Cytotoxicity against mouse L929 cells; format: cell-based

T5 sequence (P11712 whole entry): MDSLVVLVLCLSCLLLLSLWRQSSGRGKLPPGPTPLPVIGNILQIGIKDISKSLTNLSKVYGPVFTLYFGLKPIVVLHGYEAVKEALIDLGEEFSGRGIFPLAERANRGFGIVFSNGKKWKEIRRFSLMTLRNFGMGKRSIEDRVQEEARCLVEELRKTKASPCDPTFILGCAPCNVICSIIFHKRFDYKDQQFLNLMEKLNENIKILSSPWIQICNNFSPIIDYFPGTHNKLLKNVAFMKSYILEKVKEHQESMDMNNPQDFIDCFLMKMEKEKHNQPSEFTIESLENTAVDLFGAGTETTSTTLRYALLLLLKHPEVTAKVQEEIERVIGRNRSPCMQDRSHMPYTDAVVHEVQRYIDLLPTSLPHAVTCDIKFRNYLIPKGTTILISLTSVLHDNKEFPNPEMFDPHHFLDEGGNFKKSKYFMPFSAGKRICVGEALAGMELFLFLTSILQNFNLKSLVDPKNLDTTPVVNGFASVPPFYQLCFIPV
T6 sequence (P08684 whole entry): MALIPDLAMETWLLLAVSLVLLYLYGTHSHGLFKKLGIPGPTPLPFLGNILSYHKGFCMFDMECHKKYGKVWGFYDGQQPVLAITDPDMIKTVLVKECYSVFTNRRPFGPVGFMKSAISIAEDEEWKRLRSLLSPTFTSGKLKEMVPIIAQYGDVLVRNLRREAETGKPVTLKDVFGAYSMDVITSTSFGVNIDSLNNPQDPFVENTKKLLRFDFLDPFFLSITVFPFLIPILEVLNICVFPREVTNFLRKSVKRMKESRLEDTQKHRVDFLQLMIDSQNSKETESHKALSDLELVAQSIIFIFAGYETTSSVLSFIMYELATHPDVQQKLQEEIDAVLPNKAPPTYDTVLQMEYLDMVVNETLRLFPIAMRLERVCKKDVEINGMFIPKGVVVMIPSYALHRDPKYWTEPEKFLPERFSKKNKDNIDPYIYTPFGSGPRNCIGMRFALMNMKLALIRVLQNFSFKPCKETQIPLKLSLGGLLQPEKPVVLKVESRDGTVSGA
Sequence of Cytochrome P450 2C19 (P33261 whole entry): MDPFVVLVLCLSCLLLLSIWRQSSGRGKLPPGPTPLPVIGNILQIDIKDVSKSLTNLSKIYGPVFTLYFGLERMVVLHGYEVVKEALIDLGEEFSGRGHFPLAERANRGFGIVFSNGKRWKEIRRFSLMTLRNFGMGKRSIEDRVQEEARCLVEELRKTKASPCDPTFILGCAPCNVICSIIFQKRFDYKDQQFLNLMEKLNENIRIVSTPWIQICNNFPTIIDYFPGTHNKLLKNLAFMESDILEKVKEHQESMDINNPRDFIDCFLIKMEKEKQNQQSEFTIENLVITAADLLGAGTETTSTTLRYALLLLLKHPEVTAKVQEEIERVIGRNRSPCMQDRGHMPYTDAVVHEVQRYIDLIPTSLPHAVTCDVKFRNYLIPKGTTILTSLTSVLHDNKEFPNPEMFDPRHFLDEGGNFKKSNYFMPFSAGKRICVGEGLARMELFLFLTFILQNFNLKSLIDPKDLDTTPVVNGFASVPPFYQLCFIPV
Sequence of Cytochrome P450 2D6 (P10635 whole entry): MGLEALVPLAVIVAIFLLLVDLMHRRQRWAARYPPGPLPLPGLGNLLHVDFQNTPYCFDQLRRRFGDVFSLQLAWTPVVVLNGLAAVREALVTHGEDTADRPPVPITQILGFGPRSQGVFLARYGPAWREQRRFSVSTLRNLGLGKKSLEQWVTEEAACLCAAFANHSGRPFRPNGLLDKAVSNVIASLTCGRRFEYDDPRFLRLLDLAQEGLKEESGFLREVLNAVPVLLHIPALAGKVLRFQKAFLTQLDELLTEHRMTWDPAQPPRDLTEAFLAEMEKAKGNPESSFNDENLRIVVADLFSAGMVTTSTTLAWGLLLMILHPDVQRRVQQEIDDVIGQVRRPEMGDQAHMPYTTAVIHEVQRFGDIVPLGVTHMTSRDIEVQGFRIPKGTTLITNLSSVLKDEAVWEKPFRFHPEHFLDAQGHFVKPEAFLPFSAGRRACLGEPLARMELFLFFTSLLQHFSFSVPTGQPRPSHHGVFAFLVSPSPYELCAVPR
Sequence of Cytochrome P450 2E1 (P05181 whole entry): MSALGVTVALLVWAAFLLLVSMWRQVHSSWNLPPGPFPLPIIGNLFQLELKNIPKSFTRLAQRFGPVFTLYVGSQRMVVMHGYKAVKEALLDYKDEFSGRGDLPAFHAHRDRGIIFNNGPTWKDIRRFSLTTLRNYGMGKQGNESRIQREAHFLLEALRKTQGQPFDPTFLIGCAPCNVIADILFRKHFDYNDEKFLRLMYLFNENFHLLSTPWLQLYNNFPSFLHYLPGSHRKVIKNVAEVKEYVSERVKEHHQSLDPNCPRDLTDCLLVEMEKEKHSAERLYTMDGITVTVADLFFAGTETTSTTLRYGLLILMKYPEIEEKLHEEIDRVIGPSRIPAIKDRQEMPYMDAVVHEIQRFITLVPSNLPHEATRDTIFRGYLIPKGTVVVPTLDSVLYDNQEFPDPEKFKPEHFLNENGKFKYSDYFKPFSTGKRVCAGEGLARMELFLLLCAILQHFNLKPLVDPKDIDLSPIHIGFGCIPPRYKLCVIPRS
Sequence of hERG (KCNH2) (Q12809 whole entry): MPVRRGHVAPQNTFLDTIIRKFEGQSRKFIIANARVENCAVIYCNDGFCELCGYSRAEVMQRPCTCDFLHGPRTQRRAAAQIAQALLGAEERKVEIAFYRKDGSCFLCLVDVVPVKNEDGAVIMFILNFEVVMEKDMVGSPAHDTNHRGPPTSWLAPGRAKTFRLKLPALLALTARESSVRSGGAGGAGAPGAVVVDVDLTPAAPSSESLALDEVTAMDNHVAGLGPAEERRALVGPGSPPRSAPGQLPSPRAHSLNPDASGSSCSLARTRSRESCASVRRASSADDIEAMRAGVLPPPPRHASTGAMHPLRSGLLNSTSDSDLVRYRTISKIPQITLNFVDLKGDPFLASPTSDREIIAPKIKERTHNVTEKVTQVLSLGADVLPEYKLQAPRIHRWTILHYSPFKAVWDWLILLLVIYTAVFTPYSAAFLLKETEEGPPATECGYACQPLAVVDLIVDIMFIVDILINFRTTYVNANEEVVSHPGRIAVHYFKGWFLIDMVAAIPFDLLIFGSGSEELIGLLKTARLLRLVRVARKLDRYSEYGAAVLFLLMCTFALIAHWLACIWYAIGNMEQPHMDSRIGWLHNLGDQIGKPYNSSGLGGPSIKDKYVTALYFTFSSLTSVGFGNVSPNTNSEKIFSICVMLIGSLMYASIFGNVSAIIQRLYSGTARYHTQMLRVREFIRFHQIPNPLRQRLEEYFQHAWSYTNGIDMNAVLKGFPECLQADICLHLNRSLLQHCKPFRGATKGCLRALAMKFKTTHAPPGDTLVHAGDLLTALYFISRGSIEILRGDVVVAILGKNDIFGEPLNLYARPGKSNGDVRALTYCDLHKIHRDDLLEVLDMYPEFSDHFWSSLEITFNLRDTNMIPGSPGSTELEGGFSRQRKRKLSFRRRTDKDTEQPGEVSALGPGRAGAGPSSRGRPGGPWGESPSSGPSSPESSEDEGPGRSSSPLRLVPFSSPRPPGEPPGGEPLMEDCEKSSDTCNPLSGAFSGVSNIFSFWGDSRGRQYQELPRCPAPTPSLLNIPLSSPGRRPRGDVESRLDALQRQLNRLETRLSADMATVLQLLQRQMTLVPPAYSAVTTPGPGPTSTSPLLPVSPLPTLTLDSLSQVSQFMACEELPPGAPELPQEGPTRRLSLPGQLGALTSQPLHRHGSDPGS

Compound: CCc1cnc(N2CCC(Oc3ncnc4cc(-c5ccc(S(C)(=O)=O)cc5)sc34)CC2)nc1
- Activity [1]: 75%
- EC50 [2]: 240 nM

Compound: CC(C)(C)OC(=O)N1CCC(Oc2ncnc3cc(-c4ccc(S(C)(=O)=O)cc4)sc23)CC1
- Activity [1]: 64%
- EC50 [2]: 100 nM

Compound: CN(c1ncnc2cc(-c3ccc(S(C)(=O)=O)cc3F)sc12)C1CCN(C(=O)C2CC2)CC1
- Activity [1]: 65%

Compound: CC(C)S(=O)(=O)N1CCC(N(C)c2ncnc3cc(-c4ccc(S(C)(=O)=O)cc4)sc23)CC1
- Activity [1]: 70%
- EC50 [2]: 1200 nM

Compound: CN(c1ncnc2cc(-c3ccc(S(C)(=O)=O)cc3F)sc12)C1CCN(C(=O)OC(C)(C)C)CC1
- IC50 (HFL1): > 100000 nM
- IC50 [3]: 53400 nM
- Activity (Beta-TC6): Dose-dependent effect
- Activity (Mus musculus): Active
- Activity [1]: 94%
- EC50 [2]: 3 nM
- remaining at 0.5 h, 1 µM [4]: > 95%
- remaining at 0.5 h, 1 µM [5]: > 95%
- inhibition (INH) (Cytochrome P450 1A2 [6]): Not Active
- inhibition (INH) (Cytochrome P450 2A6): Not Active
- inhibition (INH) (Cytochrome P450 2C19): Not Active
- IC50 (Cytochrome P450 2C9 [7]): 76800 nM
- inhibition (INH) (Cytochrome P450 3A4 [8]): Not Active
- inhibition (INH) (Cytochrome P450 2D6): Not Active
- inhibition (INH) (Cytochrome P450 2B6 [9]): Not Active
- Activity (Cytochrome P450 1A2 [10]): Not Active
- Activity (Cytochrome P450 2B6 [11]): Not Active
- Activity (Cytochrome P450 2C9 [12]): Not Active
- Activity (Cytochrome P450 2E1): Not Active
- Activity (Cytochrome P450 3A4 [13]): Not Active
- inhibition at 10 µM (hERG (KCNH2)): 13%
- IC50 [14]: 49800 nM
- IC50 (L929): 65800 nM

Compound: CC(C)OC(=O)N1CCC(N(C)c2ncnc3cc(-c4ccc(S(C)(=O)=O)cc4)sc23)CC1
- Activity [1]: 67%
- EC50 [2]: 82 nM

Compound: CCN(c1ncnc2cc(-c3ccc(S(C)(=O)=O)cc3F)sc12)C1CCN(C(=O)OC(C)(C)C)CC1
- Activity [1]: 45%

Further lines, results first:

- Activity [1]: 49%
Compound: CCc1cnc(N2CCC(Nc3ncnc4cc(-c5ccc(S(C)(=O)=O)cc5)sc34)CC2)nc1

- Activity [1]: 49%
Compound: CC(C)NC(=O)N1CCC(N(C)c2ncnc3cc(-c4ccc(S(C)(=O)=O)cc4)sc23)CC1

- Activity [1]: 72%
- EC50 [2]: 173 nM
Compound: CN(c1ncnc2cc(-c3ccc(S(C)(=O)=O)cc3)sc12)C1CCN(C(=O)C2CC2)CC1

- Activity [1]: 105%
- EC50 [2]: 26 nM
Compound: CN(c1ncnc2cc(-c3ccc(S(C)(=O)=O)cc3F)sc12)C1CCN(C(=O)OC2(C)CC2)CC1
